Source: ChEMBL document CHEMBL5104108, “Concise synthesis and biological activity evaluation of novel pyrazinyl-aryl urea derivatives against several cancer cell lines, which can especially induce T24 apoptotic and necroptotic cell death” (RSC Med Chem, 2022)
Calls of active or inactive are those of the source. The calls are words filed in the database; no cut-off is given here.

Columns and labels:
T-24 [1] = test: Induction of apoptosis in human T24 cells assessed as apoptotic cells at 5 uM measured after 10 hrs by Annexin-V/FITC and propidium iodide staining based flow cytometry analysis; type: functional
Outline: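 T24 cells in 60 mm dishes treated 10 h at 37 °C, collected, PBS-washed, resuspended in binding buffer, stained with Annexin V-FITC and PI for 15 min at room temperature in the dark. At least 1 × 10^4 events per sample by flow cytometry; apoptotic cells = early (Annexin+/PI−) plus late (Annexin+/PI+). Triplicate experiments.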

T-24 [2] = test: Induction of apoptosis in human T24 cells assessed as increase in Cytochrome c expression at 5 to 7.5 uM measured by Western blot analysis; type: functional, cell-based; conditions: dose 5-7.5 µM
Outline: (§1)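 Apoptosis-related proteins measured by Western blot in T24 lysates: 40 μg protein per lane by SDS-PAGE, PVDF transfer, primary and peroxidase-linked secondary antibodies, ECL detection, densitometry of gray values with β-actin as loading control.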

T-24 [3] = test: Induction of intracellular reactive oxygen species production in human T24 cells assessed as ROS level at 10 uM measured after 16 hrs by flow cytometry analysis; type: functional, cell-based
Outline: (§2)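 After 16 h treatment, floating and adherent T24 cells pooled and loaded with DCFH-DA (final 10 μM) for 30 min at 37 °C in the dark, washed, resuspended in PBS and analyzed by flow cytometry; fluorescence also quantified by luminescence spectrometry. ROS expressed relative to control; mean ± S.D. of three independent experiments.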

T-24 [4] = test: Induction of apoptosis in human T24 cells at 5 to 7.5 uM measured after 10 hrs by Hoechst 33342 and propidium iodide staining based flow cytometry analysis; type: functional, cell-based; conditions: dose 5-7.5 µM
[5] = MRT (0 to 48 hrs) in Sprague-Dawley rat at 6 mg/kg, IG measured HPLC analysis; type: ADME, organism-based; conditions: in vivo, po
Outline: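 Fasted (12 h) male-unspecified Sprague-Dawley rats (250 ± 20 g), n = 6 per group. Single intragastric dose of suspension (2 mg mL−1 in Tween 80/0.9% NaCl 1.5:5 v/v). Orbital blood drawn at 0.5–48 h and plasma assayed by reversed-phase C18 HPLC-UV. One-compartment fit, weight 1.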

T-24 [6] = test: Antiproliferative activity against human T24 cells measured after 72 hrs by MTT assay; type: functional, cell-based; conditions: T-24, 72 h
Outline: (§3)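 Cells seeded 5 × 10^3 per well, grown overnight at 37 °C, then exposed to compound at final 1–40 μM (1, 2.5, 5, 7.5, 10, 12.5, 15, 20, 30, 40 μM) for the stated period. MTT added, 4 h at 37 °C, formazan dissolved in DMSO, absorbance read. IC50 = concentration killing 50% of cells relative to untreated control; mean ± S.D. of four independent experiments.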

T-24 [7] = test: Induction of intracellular reactive oxygen species production in human T24 cells assessed as ROS level at 5 uM measured after 16 hrs by flow cytometry analysis; type: functional, cell-based; outline: as §2
[8] = Absorption rate constant in Sprague-Dawley rat at 12 mg/kg, IG measured HPLC analysis; type: ADME, organism-based; conditions: in vivo, po
T-24 [9] = test: Down-regulation of p-MLKL expression in human T24 cells at 7.5 to 10 uM measured in presence of 60 uM Nec-1 after 16 hrs by Western blot analysis; type: functional, cell-based; conditions: dose 7.5-10 µM
Outline: (§4)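 T24 cells co-incubated 16 h with or without Nec-1 (60 μM). Lysates quantified by BCA, 40 μg protein resolved by SDS-PAGE, transferred to PVDF, probed with primary and peroxidase-conjugated secondary antibodies, detected by ECL. Band gray values normalized to β-actin loading control.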

T-24 [10] = test: Induction of intracellular reactive oxygen species production in human T24 cells at 5 to 10 uM measured in presence of 60 uM Nec-1 after 16 hrs by flow cytometry analysis; type: functional, cell-based; conditions: dose 5-10 µM
Outline: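 After 5-23 treatment (16 h), floating and adherent T24 cells pooled and loaded with DCFH-DA (final 10 μM) for 30 min at 37 °C in the dark. Cells washed, resuspended in PBS and read by flow cytometry; quantified by luminescence spectrometry as % of control. Runs with zVAD (30 μM) or Nec-1 (60 μM). Three parallel samples.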

[11] = Clearance in Sprague-Dawley rat at 6 mg/kg, IG measured HPLC analysis; type: ADME, organism-based; conditions: in vivo, po
T-24 [12] = test: Down-regulation of RIPK3 expression in human T24 cells at 7.5 to 10 uM measured in presence of 60 uM Nec-1 after 16 hrs by Western blot analysis; type: functional, cell-based; conditions: dose 7.5-10 µM; outline: as §4
HepG2 = test: Antiproliferative activity against human HepG2 cells measured after 48 hrs by MTT assay; type: functional, cell-based; conditions: HepG2, 48 h; outline: as §3
[13] = Half-life in Sprague-Dawley rat at 6 mg/kg, IG measured HPLC analysis; type: ADME, organism-based; conditions: in vivo, po
T-24 [14] = test: Down-regulation of p-RIPK1 expression in human T24 cells at 7.5 to 10 uM measured in presence of 60 uM Nec-1 after 16 hrs by Western blot analysis; type: functional, cell-based; conditions: dose 7.5-10 µM; outline: as §4
T-24 [15] = test: Down-regulation of RIPK2 expression in human T24 cells at 7.5 to 10 uM measured in presence of 60 uM Nec-1 after 16 hrs by Western blot analysis; type: functional, cell-based; conditions: dose 7.5-10 µM; outline: as §4
[16] = Clearance in Sprague-Dawley rat at 12 mg/kg, IG measured HPLC analysis; type: ADME, organism-based; conditions: in vivo, po
T-24 [17] = test: Down-regulation of VEGFR-2 mRNA expression in human T24 cells at 5 to 10 uM measured by RT-PCR analysis; type: functional, cell-based; conditions: dose 5-10 µM
T-24 [18] = test: Up-regulation of MLKL mRNA expression in human T24 cells at 7.5 to 12.5 uM measured by RT-PCR analysis; type: functional, cell-based; conditions: dose 7.5-12.5 µM
Outline: (§5)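 Total T24 RNA extracted with TRIzol. RT-PCR normalized to GAPDH, relative expression by 2−ΔΔCt versus control. Incubation 16 h for RIPK1/RIPK3/MLKL. At least three independent experiments, each in triplicate.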

T-24 [19] = test: Induction of intracellular reactive oxygen species production in human T24 cells assessed as ROS level at 7.5 uM measured after 16 hrs by flow cytometry analysis; type: functional, cell-based; outline: as §2
T-24 [20] = test: Up-regulation of p-MLKL expression in human T24 cells at 7.5 to 10 uM measured after 16 hrs by Western blot analysis; type: functional, cell-based; conditions: dose 7.5-10 µM
T-24 [21] = test: Up-regulation of RIPK1 mRNA expression in human T24 cells at 7.5 to 12.5 uM measured by RT-PCR analysis; type: functional, cell-based; conditions: dose 7.5-12.5 µM; outline: as §5
T-24 [22] = test: Up-regulation of RIPK1 expression in human T24 cells at 7.5 to 10 uM measured after 16 hrs by Western blot analysis; type: functional, cell-based; conditions: dose 7.5-10 µM
T-24 [23] = test: Induction of apoptosis in human T24 cells assessed as increase in Bax expression at 5 to 7.5 uM measured by Western blot analysis; type: functional, cell-based; conditions: dose 5-7.5 µM; outline: as §1
T-24 [24] = test: Induction of apoptosis in human T24 cells assessed as increase in cleaved caspase-8 expression at 0 to 5 uM measured by Western blot analysis; type: functional, cell-based; conditions: dose 0-5 µM; outline: as §1
[25] = Antiproliferative activity against human HCV-29 cells measured after 48 hrs by MTT assay; type: functional, cell-based; conditions: HCV-29, 48 h; outline: as §3

## O=C(Nc1ccc(C(F)(F)F)cc1)Nc1cccc(CNc2nccnc2Cl)c1
T-24 [1]
  Activity: 14.83%
T-24 [2]
  Activity: Active
T-24 [3]
  Activity: Active
T-24 [4]
  Activity: Active
[5]
  MRT last: 9.17 h
T-24 [6]
  IC50: 3.55 µM
T-24 [7]
  Activity: Active
[8]
  Ka: 0.107 h⁻¹
T-24 [9]
  Activity: Active
T-24 [10]
  Activity: Active
[11]
  CL/F: 0.811 mL/min
T-24 [12]
  Activity: Active
HepG2
  IC50: 5.05 µM
[13]
  half-life: 6.56 h
T-24 [14]
  Activity: Active
T-24 [15]
  Activity: Active
[16]
  CL/F: 0.659 mL/min
T-24 [17]
  Activity: Active
T-24 [18]
  Activity: Active
T-24 [19]
  Activity: Active
T-24 [20]
  Activity: Active
T-24 [21]
  Activity: Active
T-24 [22]
  Activity: Active
T-24 [23]
  Activity: Active
T-24 [24]
  Activity: Active
[25]
  IC50: 30 µM
